In ChEMBL document CHEMBL2396515, “Quercetin-POC conjugates: Differential stability and bioactivity profiles between breast cancer (MCF-7) and colorectal carcinoma (HCT116) cell lines” (Bioorg Med Chem, 2013):
The source made the active and inactive calls. The calls are words filed in the database; no cut-off is given here.

Experiments:
[1] = system: HCT-116; assay: Drug metabolism in human HCT116 cells assessed as quercetin level at 30 uM after 1 hr by HPLC analysis; type: ADME, cell-based; conditions: hct-116, 1 h
How it was run: (§1)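 MCF-7 or HCT116 cells were seeded at 2×10^5 per well and grown 24 h at 37 °C, 5% CO2, then given 30 µM conjugate. At 1, 3, 6 and 12 h cells were PBS-washed, trypsinized, sonicated and filtered. Lysates were run on C18 HPLC (UV 340 nm). Each species is reported as a percentage of integrated peak area; peaks were identified by MALDI-TOF MS.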

[2] = Metabolic stability in human HCT116 cells assessed as compound remaining at 30 uM after 12 hrs by HPLC analysis; type: ADME, cell-based, HCT-116; conditions: read-out: Stability; how it was run: as §1
[3] = Metabolic stability in human HCT116 cells assessed as compound remaining at 30 uM after 6 hrs by HPLC analysis; type: ADME, cell-based, HCT-116; conditions: read-out: Stability; how it was run: as §1
[4] = Metabolic stability in human HCT116 cells assessed as compound remaining at 30 uM after 3 hrs by HPLC analysis; type: ADME, cell-based, HCT-116; conditions: read-out: Stability; how it was run: as §1
[5] = Metabolic stability in human HCT116 cells assessed as compound remaining at 30 uM after 1 hr by HPLC analysis; type: ADME, cell-based, HCT-116; conditions: read-out: Stability; how it was run: as §1
[6] = Metabolic stability in human MCF7 cells assessed as compound remaining at 30 uM after 3 hrs by HPLC analysis; type: ADME, cell-based; conditions: read-out: Stability; how it was run: as §1
[7] = Metabolic stability in human MCF7 cells assessed as compound remaining at 30 uM after 6 hrs by HPLC analysis; type: ADME, cell-based; conditions: read-out: Stability; how it was run: as §1
[8] = Metabolic stability in human MCF7 cells assessed as compound remaining at 30 uM after 1 hr by HPLC analysis; type: ADME, cell-based; conditions: read-out: Stability; how it was run: as §1
[9] = Solubility of the compound in DMEM cell-free cell culture medium up to 100 uM; type: physicochemical
How it was run: (§2)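 DMSO stocks ([…]–10 mM) were serially diluted into PBS pH 7.4 or DMEM with 10% FBS to final 0.5, 5, 25, 50, 100, 200 µM (2% DMSO) and 300 µM (3% DMSO). Solubility was judged by forward light scattering in a laser nephelometer.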

[10] = Solubility of the compound in PBS buffer at 0.5 to 300 uM; type: physicochemical; how it was run: as §2
[11] = Drug degradation in DMEM cell-free cell culture medium assessed as formation of 3-O-POC-Q at 50 uM after 24 hrs by HPLC analysis; type: physicochemical
How it was run: (§3)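 Conjugates diluted from a 10 mM DMSO stock to 50 µM final in cell-free culture medium (DMEM with 10% FBS), held at 37 °C. Samples were taken at 0, 1, 3, 6, 12, 24, 48 and 96 h, vortexed, and run on C18 reverse-phase HPLC with an acetonitrile/0.1% formic acid gradient at 1 mL/min, detected by UV at 340 nm.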

[12] = Half life of the compound in DMEM cell-free cell culture medium at 50 uM by HPLC analysis; type: physicochemical; how it was run: as §3
[13] = Half life of the compound in PBS buffer at pH 7.4 at 50 uM by HPLC analysis; type: physicochemical
How it was run: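 Compound at 50 µM in PBS pH 7.4, incubated at 37 °C. Aliquots were drawn at 0, 1, 3, 6, 12, 24, 48 and 96 h and analysed by C18 reverse-phase HPLC with an acetonitrile/0.1% formic acid gradient, detected by UV at 340 nm.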

[14] = system: HCT-116; assay: Cytotoxicity against human HCT116 cells at 1 to 100 uM after 12 hrs by MTT assay; type: functional, cell-based
How it was run: (§4)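 MCF-7 or HCT116 cells were seeded at 5×10^3 per well in DMEM with 10% FBS and grown 1 day at 37 °C, 5% CO2. Compounds in 1% DMSO were added at 1, 5, 10, 50, 100 or 250 µM. Viability was read by MTT after 12 h; each assay was done three times.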

[15] = system: MCF7; assay: Drug metabolism in human MCF7 cells assessed as quercetin level at 30 uM after 12 hrs by HPLC analysis; type: ADME, cell-based; conditions: mcf7, 12 h; how it was run: as §1
[16] = system: MCF7; assay: Cytotoxicity against human MCF7 cells at 1 to 100 uM after 12 hrs by MTT assay; type: functional, cell-based; how it was run: as §4
[17] = system: MCF7; assay: Metabolic stability in human MCF7 cells assessed as compound remaining at 30 uM after 12 hrs by HPLC analysis; type: ADME, cell-based; conditions: mcf7, 12 h; how it was run: as §1
[18] = system: MCF7; assay: Drug metabolism in human MCF7 cells assessed as 3-O-POC-Q level at 30 uM after 12 hrs by HPLC analysis; type: ADME, cell-based; conditions: mcf7, 12 h; how it was run: as §1
[19] = system: HCT-116; assay: Drug metabolism in human HCT116 cells assessed as 7-O-POC-Q level at 30 uM after 6 hrs by HPLC analysis; type: ADME, cell-based; conditions: hct-116, 6 h; how it was run: as §1
[20] = system: HCT-116; assay: Drug metabolism in human HCT116 cells assessed as 7-O-POC-Q level at 30 uM after 12 hrs by HPLC analysis; type: ADME, cell-based; conditions: hct-116, 12 h; how it was run: as §1
[21] = system: HCT-116; assay: Drug metabolism in human HCT116 cells assessed as 7-O-POC-Q level at 30 uM after 3 hrs by HPLC analysis; type: ADME, cell-based; conditions: hct-116, 3 h; how it was run: as §1
[22] = system: MCF7; assay: Drug metabolism in human MCF7 cells assessed as 7-O-POC-Q level at 30 uM after 12 hrs by HPLC analysis; type: ADME, cell-based; conditions: mcf7, 12 h; how it was run: as §1
[23] = system: HCT-116; assay: Drug metabolism in human HCT116 cells assessed as 7-O-POC-Q level at 30 uM after 1 hr by HPLC analysis; type: ADME, cell-based; conditions: hct-116, 1 h; how it was run: as §1
[24] = system: MCF7; assay: Drug metabolism in human MCF7 cells assessed as 7-O-POC-Q level at 30 uM after 3 hrs by HPLC analysis; type: ADME, cell-based; conditions: mcf7, 3 h; how it was run: as §1
[25] = system: MCF7; assay: Drug metabolism in human MCF7 cells assessed as 7-O-POC-Q level at 30 uM after 6 hrs by HPLC analysis; type: ADME, cell-based; conditions: mcf7, 6 h; how it was run: as §1
[26] = system: HCT-116; assay: Drug metabolism in human HCT116 cells assessed as quercetin sulfate level at 30 uM after 12 hrs by HPLC analysis; type: ADME, cell-based; conditions: hct-116, 12 h; how it was run: as §1
[27] = system: HCT-116; assay: Drug metabolism in human HCT116 cells assessed as quercetin sulfate level at 30 uM after 6 hrs by HPLC analysis; type: ADME, cell-based; conditions: hct-116, 6 h; how it was run: as §1
[28] = system: HCT-116; assay: Drug metabolism in human HCT116 cells assessed as quercetin sulfate level at 30 uM after 3 hrs by HPLC analysis; type: ADME, cell-based; conditions: hct-116, 3 h; how it was run: as §1
[29] = system: HCT-116; assay: Drug metabolism in human HCT116 cells assessed as quercetin sulfate level at 30 uM after 1 hr by HPLC analysis; type: ADME, cell-based; conditions: hct-116, 1 h; how it was run: as §1
[30] = system: MCF7; assay: Drug metabolism in human MCF7 cells assessed as quercetin sulfate level at 30 uM after 12 hrs by HPLC analysis; type: ADME, cell-based; conditions: mcf7, 12 h; how it was run: as §1
[31] = system: MCF7; assay: Drug metabolism in human MCF7 cells assessed as quercetin sulfate level at 30 uM after 1 hr by HPLC analysis; type: ADME, cell-based; conditions: mcf7, 1 h; how it was run: as §1
[32] = system: HCT-116; assay: Drug metabolism in human HCT116 cells assessed as quercetin-glucuronide level at 30 uM after 12 hrs by HPLC analysis; type: ADME, cell-based; conditions: hct-116, 12 h; how it was run: as §1
[33] = system: HCT-116; assay: Drug metabolism in human HCT116 cells assessed as quercetin-glucuronide level at 30 uM after 6 hrs by HPLC analysis; type: ADME, cell-based; conditions: hct-116, 6 h; how it was run: as §1
[34] = system: HCT-116; assay: Drug metabolism in human HCT116 cells assessed as quercetin-glucuronide level at 30 uM after 3 hrs by HPLC analysis; type: ADME, cell-based; conditions: hct-116, 3 h; how it was run: as §1
[35] = system: HCT-116; assay: Drug metabolism in human HCT116 cells assessed as quercetin-glucuronide level at 30 uM after 1 hr by HPLC analysis; type: ADME, cell-based; conditions: hct-116, 1 h; how it was run: as §1
[36] = system: MCF7; assay: Drug metabolism in human MCF7 cells assessed as quercetin-glucuronide level at 30 uM after 12 hrs by HPLC analysis; type: ADME, cell-based; conditions: mcf7, 12 h; how it was run: as §1
[37] = system: HCT-116; assay: Drug metabolism in human HCT116 cells assessed as quercetin level at 30 uM after 6 hrs by HPLC analysis; type: ADME, cell-based; conditions: hct-116, 6 h; how it was run: as §1
[38] = system: HCT-116; assay: Drug metabolism in human HCT116 cells assessed as quercetin level at 30 uM after 3 hrs by HPLC analysis; type: ADME, cell-based; conditions: hct-116, 3 h; how it was run: as §1
[39] = Chemical stability of the compound in DMEM cell-free cell culture medium at 50 uM after 24 to 54 hrs by HPLC analysis; type: physicochemical; how it was run: as §3
[40] = Solubility of the compound in PBS buffer at 300 uM; type: physicochemical; how it was run: as §2
[41] = system: MCF7; assay: Drug metabolism in human MCF7 cells assessed as quercetin-glucuronide level at 30 uM after 1 hr by HPLC analysis; type: ADME, cell-based; conditions: mcf7, 1 h; how it was run: as §1
[42] = system: HCT-116; assay: Drug metabolism in human HCT116 cells assessed as quercetin level at 30 uM after 12 hrs by HPLC analysis; type: ADME, cell-based; conditions: hct-116, 12 h; how it was run: as §1

Stability [1]	remaining at 12 h, 30 µM [2] [%]	remaining at 6 h, 30 µM [3] [%]	remaining at 3 h, 30 µM [4] [%]	remaining at 1 h, 30 µM [5] [%]	remaining at 3 h, 30 µM [6] [%]	remaining at 6 h, 30 µM [7] [%]	remaining at 1 h, 30 µM [8] [%]	solubility [9]	solubility [10]	half-life at 50 µM [12] [min]	half-life at 50 µM [13] [days]	Stability [15]	Stability [17]	Stability [26]	Stability [27]	Stability [28]	Stability [29]	Structure (SMILES)	Activity [14]	Activity [16]	further results
Stable	3	20	47	64	6	1	25	soluble	Insoluble	1440	> 4	Stable	Stable	Stable	Stable	Stable	Stable	CC(C)OC(=O)OCOc1cc(O)c2c(=O)c(OCOC(=O)OC(C)C)c(-c3ccc(O)c(O)c3)oc2c1	Active	Active	Drug degradation [11]: Active; Stability [18]: Stable; Stability [19]: Stable; Stability [20]: Stable; Stability [21]: Stable; Stability [22]: Stable; Stability [23]: Stable; Stability [24]: Stable; Stability [25]: Stable; Stability [30]: Stable; Stability [31]: Stable; Stability [32]: Stable; Stability [33]: Stable; Stability [34]: Stable; Stability [35]: Stable; Stability [36]: Stable; Stability [37]: Stable; Stability [38]: Stable
Stable	65	71	76	80	49	4	92	soluble	soluble	3240	> 4	Stable	Stable	Stable	Stable	Stable	Stable	CC(C)OC(=O)OCOc1c(-c2ccc(O)c(O)c2)oc2cc(O)cc(O)c2c1=O	inactive	Active	Stability [39]: Stable; solubility [40]: soluble; Stability [30]: Stable; Stability [31]: Stable; Stability [32]: Stable; Stability [33]: Stable; Stability [34]: Stable; Stability [35]: Stable; Stability [36]: Stable; Stability [41]: Stable; Stability [37]: Stable; Stability [42]: Stable; Stability [38]: Stable
